Laboratory results taken from ChEMBL document CHEMBL3612001, “Design and discovery of 2-(4-(1H-tetrazol-5-yl)-1H-pyrazol-1-yl)-4-(4-phenyl)thiazole derivatives as cardiotonic agents via inhibition of PDE3” (Bioorg Med Chem, 2015).

Assays:
Mus musculus [1] = assay: Toxicity in Swiss albino mouse assessed as changes in SGPT level at 10 mg/kg, po dosed once orally for 28 days (reference value: 41.46 +/- 17.25 U/L); format: organism-based; settings: in vivo, 672 h
Mus musculus [2] = assay: Toxicity in Swiss albino mouse assessed as changes in SGPT level at 0.1 mg/kg, po dosed once orally for 28 days (reference value: 41.46 +/- 17.25 U/L); format: organism-based; settings: in vivo, 672 h
Mus musculus [3] = assay: Toxicity in Swiss albino mouse assessed as changes in albumin level at 100 mg/kg, po dosed once orally for 28 days (reference value: 2.78 +/- 1.82 g/dL); format: organism-based; settings: in vivo, 672 h
Cardiac atrium [4] = assay: Cardiotonic activity in reserpine-pretreated and spontaneously beating rat atria assessed as inotropic activity by measuring contractile force at 10 uM (reference value: 100%); format: functional
In short: (§1)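 Male Wistar rats (250–350 g) given reserpine 5 mg/kg ip 24 h before euthanasia under thiopental 80 mg/kg ip. Whole atria mounted in Krebs–Henseleit (95% O2/5% CO2, 35–37 °C, pH 7.35–7.45) at ~0.5 g resting tension, equilibrated 40–50 min. Used only if unresponsive to tyramine 1.5 μM. Compound added cumulatively (1–100 μM). Isometric force and rate recorded, six atria per compound.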

Cardiac atrium [5] = assay: Toxic cardiotonic activity in reserpine-pretreated and spontaneously beating rat atria assessed as chronotropic activity by measuring contractile frequency rate at 100 uM (reference value: 100%); format: toxicity; in short: as §1
Mus musculus [6] = assay: Toxicity in Swiss albino mouse assessed as changes in ALP level at 100 mg/kg, po dosed once orally for 28 days (reference value: 132.4 +/- 6.26 U/L); format: organism-based; settings: in vivo, 672 h
Mus musculus [7] = assay: Toxicity in Swiss albino mouse assessed as changes in total protein level at 0.1 mg/kg, po dosed once orally for 28 days (reference value: 3.45 +/- 0.45 […]); format: organism-based; settings: in vivo, 672 h
Mus musculus [8] = assay: Toxicity in Swiss albino mouse assessed as changes in haemoglobin level at 1 mg/kg, po dosed once orally for 28 days (reference value: 13.87 +/- 0.46 g/dL); format: organism-based; settings: in vivo, 672 h
Mus musculus [9] = assay: Toxicity in Swiss albino mouse assessed as changes in albumin level at 1 mg/kg, po dosed once orally for 28 days (reference value: 2.78 +/- 1.82 g/dL); format: organism-based; settings: in vivo, 672 h
Mus musculus [10] = assay: Toxicity in Swiss albino mouse assessed as changes in SGPT level at 1 mg/kg, po dosed once orally for 28 days (reference value: 41.46 +/- 17.25 U/L); format: organism-based; settings: in vivo, 672 h
Mus musculus [11] = assay: Toxicity in Swiss albino mouse assessed as changes in triglycerides level at 10 mg/kg, po dosed once orally for 28 days (reference value: 263.69 +/- 3.38 mg/dL); format: organism-based; settings: in vivo, 672 h
Mus musculus [12] = assay: Toxicity in Swiss albino mouse assessed as changes in SGOT level at 0.1 mg/kg, po dosed once orally for 28 days (reference value: 112.7 +/- 10.6 U/L); format: organism-based; settings: in vivo, 672 h
Mus musculus [13] = assay: Toxicity in Swiss albino mouse assessed as changes in total protein level at 1 mg/kg, po dosed once orally for 28 days (reference value: 3.45 +/- 0.45 […]); format: organism-based; settings: in vivo, 672 h
Mus musculus [14] = assay: Toxicity in Swiss albino mouse assessed as changes in total protein level at 10 mg/kg, po dosed once orally for 28 days (reference value: 3.45 +/- 0.45 […]); format: organism-based; settings: in vivo, 672 h
Mus musculus [15] = assay: Toxicity in Swiss albino mouse assessed as changes in body weight at 10 mg/kg, po dosed once orally for 28 days (reference value: 31.2 +/- 1.6g); format: organism-based; settings: in vivo, 672 h
Mus musculus [16] = assay: Toxicity in Swiss albino mouse assessed as changes in haemoglobin level at 10 mg/kg, po dosed once orally for 28 days (reference value: 13.87 +/- 0.46 g/dL); format: organism-based; settings: in vivo, 672 h
Mus musculus [17] = assay: Toxicity in Swiss albino mouse assessed as changes in creatinine level at 10 mg/kg, po dosed once orally for 28 days (reference value: 0.04 +/- 0.37 mg/dL); format: organism-based; settings: in vivo, 672 h
Mus musculus [18] = assay: Toxicity in Swiss albino mouse assessed as changes in ALP level at 1 mg/kg, po dosed once orally for 28 days (reference value: 132.4 +/- 6.26 U/L); format: organism-based; settings: in vivo, 672 h
Mus musculus [19] = assay: Toxicity in Swiss albino mouse assessed as changes in triglycerides level at 0.1 mg/kg, po dosed once orally for 28 days (reference value: 263.69 +/- 3.38 mg/dL); format: organism-based; settings: in vivo, 672 h
Mus musculus [20] = assay: Toxicity in Swiss albino mouse assessed as changes in body weight at 0.1 mg/kg, po dosed once orally for 28 days (reference value: 31.2 +/- 1.6g); format: organism-based; settings: in vivo, 672 h
Mus musculus [21] = assay: Toxicity in Swiss albino mouse assessed as changes in SGPT level at 100 mg/kg, po dosed once orally for 28 days (reference value: 41.46 +/- 17.25 U/L); format: organism-based; settings: in vivo, 672 h
Mus musculus [22] = assay: Toxicity in Swiss albino mouse assessed as changes in ALP level at 10 mg/kg, po dosed once orally for 28 days (reference value: 132.4 +/- 6.26 U/L); format: organism-based; settings: in vivo, 672 h
Mus musculus [23] = assay: Toxicity in Swiss albino mouse assessed as changes in albumin level at 0.1 mg/kg, po dosed once orally for 28 days (reference value: 2.78 +/- 1.82 g/dL); format: organism-based; settings: in vivo, 672 h
Cardiac atrium [24] = assay: Cardiotonic activity in reserpine-pretreated and spontaneously beating rat atria assessed as inotropic activity by measuring contractile force at 100 uM (reference value: 100%); format: functional; in short: as §1
[25] = target: cGMP-inhibited 3',5'-cyclic phosphodiesterase 3B (Homo sapiens, UniProt Q13370); assay: Inhibition of human PDE3B using FAM-cAMP by fluorescence polarization assay
Sequence of cGMP-inhibited 3',5'-cyclic phosphodiesterase 3B (Q13370 whole entry): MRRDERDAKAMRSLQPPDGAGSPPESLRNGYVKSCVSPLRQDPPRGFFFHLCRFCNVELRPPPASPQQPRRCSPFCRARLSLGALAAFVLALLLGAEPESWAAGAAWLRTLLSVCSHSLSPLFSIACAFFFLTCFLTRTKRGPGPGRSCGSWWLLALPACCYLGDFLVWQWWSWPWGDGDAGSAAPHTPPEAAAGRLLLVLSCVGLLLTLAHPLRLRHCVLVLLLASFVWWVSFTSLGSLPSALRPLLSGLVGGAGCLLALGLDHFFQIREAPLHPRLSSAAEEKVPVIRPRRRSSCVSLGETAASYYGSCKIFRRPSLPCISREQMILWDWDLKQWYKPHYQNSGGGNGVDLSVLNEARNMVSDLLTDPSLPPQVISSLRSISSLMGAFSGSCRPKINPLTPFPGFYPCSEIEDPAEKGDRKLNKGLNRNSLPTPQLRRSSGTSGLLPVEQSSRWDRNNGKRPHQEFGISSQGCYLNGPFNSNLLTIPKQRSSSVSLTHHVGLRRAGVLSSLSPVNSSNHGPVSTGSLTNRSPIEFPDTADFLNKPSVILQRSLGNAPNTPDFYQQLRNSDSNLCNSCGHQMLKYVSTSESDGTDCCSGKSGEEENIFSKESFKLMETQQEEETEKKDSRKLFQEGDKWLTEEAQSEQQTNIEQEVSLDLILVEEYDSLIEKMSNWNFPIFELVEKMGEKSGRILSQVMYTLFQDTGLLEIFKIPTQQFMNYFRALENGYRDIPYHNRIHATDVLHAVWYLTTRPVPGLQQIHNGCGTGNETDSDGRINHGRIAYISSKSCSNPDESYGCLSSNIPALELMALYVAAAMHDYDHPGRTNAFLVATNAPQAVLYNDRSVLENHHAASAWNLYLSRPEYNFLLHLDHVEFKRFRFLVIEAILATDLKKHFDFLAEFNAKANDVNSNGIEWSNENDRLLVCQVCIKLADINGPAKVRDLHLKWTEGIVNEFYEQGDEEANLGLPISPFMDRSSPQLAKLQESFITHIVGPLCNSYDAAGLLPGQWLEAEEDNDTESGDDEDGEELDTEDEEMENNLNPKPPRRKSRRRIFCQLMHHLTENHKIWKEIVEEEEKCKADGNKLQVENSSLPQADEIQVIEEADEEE
In short: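 IMAP fluorescence polarization assay. 1 ng PDE3A or PDE3B with 100 nM FAM-cAMP in reaction buffer, 60 min at room temperature, then binding reagent (1:600) for 60 min. Read at ex 485/em 528 nm, duplicates. Activity scaled between no-enzyme FP (0%) and highest FP (100%). IC50 from sigmoidal fit over 0.01–100 µM.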

Mus musculus [26] = assay: Toxicity in Swiss albino mouse assessed as changes in SGOT level at 10 mg/kg, po dosed once orally for 28 days (reference value: 112.7 +/- 10.6 U/L); format: organism-based; settings: in vivo, 672 h

Fc1ccc(-c2csc(-n3cc(-c4nnn[nH]4)cn3)n2)cc1
Activity (Mus musculus [1]): 41.8 U/L
Activity (Mus musculus [2]): 40.12 U/L
Activity (Mus musculus [3]): 2.59 g/dL
Activity (Cardiac atrium [4]): 129%
Activity (Cardiac atrium [5]): 123%
Activity (Mus musculus [6]): 134.02 U/L
Activity (Mus musculus [7]): 3.96 g/dL
Activity (Mus musculus [8]): 15.34 g/dL
Activity (Mus musculus [9]): 2.61 g/dL
Activity (Mus musculus [10]): 41.34 U/L
Activity (Mus musculus [11]): 251.86 mg/dL
Activity (Mus musculus [12]): 107.8 U/L
Activity (Mus musculus [13]): 3.64 g/dL
Activity (Mus musculus [14]): 4.12 g/dL
Activity (Mus musculus [15]): 32.62 g
Activity (Mus musculus [16]): 15.72 g/dL
Activity (Mus musculus [17]): 0.04 mg/dL
Activity (Mus musculus [18]): 136.6 U/L
Activity (Mus musculus [19]): 254.1 mg/dL
Activity (Mus musculus [20]): 29.28 g
Activity (Mus musculus [21]): 42.1 U/L
Activity (Mus musculus [22]): 133.3 U/L
Activity (Mus musculus [23]): 2.89 g/dL
Activity (Cardiac atrium [24]): 163%
IC50 [25]: 2.34 µM
Activity (Mus musculus [26]): 110.2 U/L
